Test results taken from ChEMBL document CHEMBL4304743, “Discovery of ( E)- N1-(3-Fluorophenyl)- N3-(3-(2-(pyridin-2-yl)vinyl)-1 H-indazol-6-yl)malonamide (CHMFL-KIT-033) as a Novel c-KIT T670I Mutant Selective Kinase Inhibitor for Gastrointestinal Stromal Tumors (GISTs)” (J Med Chem, 2019).
Calls of active or inactive are those of the source. The rule behind the calls is not given here.

Assays:
[1] = test system: Mast/stem cell growth factor receptor Kit (Homo sapiens), P10721 [V559D]; assay: Inhibition of TEL fused c-KIT V559D mutant (unknown origin) transfected in mouse BAF3 cells assessed as growth inhibition after 72 hrs by CCK8 assay; type: cell-based
Mast/stem cell growth factor receptor Kit (Homo sapiens), P10721 [V559D], sequence (P10721 whole entry V559D, the tested form may be a part): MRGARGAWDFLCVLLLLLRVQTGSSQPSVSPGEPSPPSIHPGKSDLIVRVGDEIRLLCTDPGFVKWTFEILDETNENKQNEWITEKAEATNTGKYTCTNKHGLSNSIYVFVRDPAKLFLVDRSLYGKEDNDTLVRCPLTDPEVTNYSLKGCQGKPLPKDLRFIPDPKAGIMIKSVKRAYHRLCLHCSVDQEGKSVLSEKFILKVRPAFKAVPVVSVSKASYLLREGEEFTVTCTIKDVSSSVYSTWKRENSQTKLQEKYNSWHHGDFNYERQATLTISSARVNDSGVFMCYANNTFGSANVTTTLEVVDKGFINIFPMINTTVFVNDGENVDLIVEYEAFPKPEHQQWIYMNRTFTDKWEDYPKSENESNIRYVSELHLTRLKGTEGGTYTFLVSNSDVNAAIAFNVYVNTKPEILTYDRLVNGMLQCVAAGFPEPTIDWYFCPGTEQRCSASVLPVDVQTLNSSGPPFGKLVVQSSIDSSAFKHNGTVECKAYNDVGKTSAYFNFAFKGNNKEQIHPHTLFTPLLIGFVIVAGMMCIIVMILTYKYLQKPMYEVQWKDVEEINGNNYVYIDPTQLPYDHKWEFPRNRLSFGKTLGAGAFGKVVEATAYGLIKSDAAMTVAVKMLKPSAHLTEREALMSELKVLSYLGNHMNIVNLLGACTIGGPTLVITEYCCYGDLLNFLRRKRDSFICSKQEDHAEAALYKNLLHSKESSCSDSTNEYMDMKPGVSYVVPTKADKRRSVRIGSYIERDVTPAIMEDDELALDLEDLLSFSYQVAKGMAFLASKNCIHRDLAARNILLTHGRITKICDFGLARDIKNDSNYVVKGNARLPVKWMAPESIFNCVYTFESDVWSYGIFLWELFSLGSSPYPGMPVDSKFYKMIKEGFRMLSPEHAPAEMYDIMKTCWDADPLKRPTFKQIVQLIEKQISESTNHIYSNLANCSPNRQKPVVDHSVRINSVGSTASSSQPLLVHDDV
Summary of the method: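 Tel-c-KIT-transformed BaF3 lines (IL-3 independent) kept in RPMI 1640 with 10% FBS, 2% L-glutamine and pen/strep. Cells at 1.5 to 5 × 10^4 cells/mL mixed with graded compound and incubated 72 h at 37 °C, 5% CO2. Viability by CCK-8 absorbance at 450 nm, normalized to DMSO. GI50 from dose–response fit.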

[2] = molecular target: Mast/stem cell growth factor receptor Kit (Homo sapiens, UniProt P10721); assay: Inhibition of wild type c-KIT phosphorylation at Y703 residue in human COLO320DM cells after 2 hrs by Western blot analysis; type: cell-based
Mast/stem cell growth factor receptor Kit, sequence (P10721 whole entry, the tested form may be a part, canonical isoform): as the sequence (P10721 whole entry V559D, the tested form may be a part) above, with D559V counted along it

[3] = molecular target: Casein kinase I isoform alpha (Homo sapiens, UniProt P48729); assay: Binding affinity to wild-type human partial length CSNK1A1 (M1 to L301 residues) expressed in mammalian expression system assessed as enzyme remaining activity at 1 uM by Kinomescan assay relative to control
Casein kinase I isoform alpha, sequence (P48729 2-337 limits assumed): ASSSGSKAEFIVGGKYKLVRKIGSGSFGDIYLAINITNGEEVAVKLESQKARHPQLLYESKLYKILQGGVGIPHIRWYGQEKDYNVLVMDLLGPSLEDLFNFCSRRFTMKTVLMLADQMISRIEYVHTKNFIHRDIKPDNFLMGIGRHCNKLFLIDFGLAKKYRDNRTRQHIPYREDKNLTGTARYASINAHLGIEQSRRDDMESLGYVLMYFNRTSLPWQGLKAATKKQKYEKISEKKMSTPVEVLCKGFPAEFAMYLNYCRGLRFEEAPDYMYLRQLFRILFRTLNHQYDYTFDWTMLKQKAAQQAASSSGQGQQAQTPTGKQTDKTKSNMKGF
Summary of the method: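 KINOMEscan competition binding panel of 468 kinases and mutants, compound at 1 μM; binding reported as percent of control.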

[4] = Antiproliferative activity against human GIST5R cells harboring c-KIT 560 to 578 deletion/T670I double mutant incubated for 72 hrs by CCK8 assay; type: functional
Summary of the method: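 Adherent GIST cells seeded at 1.5-5 × 10^4 cells/mL and left overnight at 37 °C, 5% CO2. Medium then replaced with medium holding serial compound dilutions; 72 h incubation. Viability by CCK-8, absorbance at 450 nm, normalized to DMSO control; GI50 from dose-response fit.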

[5] = test system: Mast/stem cell growth factor receptor Kit (Homo sapiens), P10721 [UNDEFINED MUTATION]; assay: Inhibition of c-KIT 560 to 578 deletion/T670I double mutant in human GIST5R cells assessed as reduction in c-KIT autophosphorylation at Y719 residue at 0.1 uM to 3 uM after 1 hr by Western blot analysis; type: cell-based
Mast/stem cell growth factor receptor Kit (Homo sapiens), P10721 [UNDEFINED MUTATION], sequence (P10721 whole entry, looked up, stated change not applied): as the sequence (P10721 whole entry V559D, the tested form may be a part) above, with D559V counted along it
Summary of the method: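 Serial compound dilutions applied for 1 h to GIST-T1, GIST-T1-T670I (CRISPR/Cas9 T670I knock-in, clone confirmed by Sanger sequencing) or GIST-5R cells in DMEM with 10% FBS. Cells then lysed and phospho-proteins detected by standard Western blotting.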

GISTT1 = assay: Induction of apoptosis in human GISTT1 cells harboring c-KIT 560 to 578 deletion/T670I double mutant assessed as increase in cleaved PARP level after 24 hrs by Western blot analysis; type: functional, cell-based
Summary of the method: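 GIST-T1-T670I cells grown in DMEM with 10% FBS, exposed to serially diluted compound for 24 h. Apoptosis read by Western blot with PARP and GAPDH antibodies.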

[6] = Apparent volume of distribution in Sprague-Dawley rat at 1 mg/kg, iv measured after 2 to 720 mins by LC-tandem mass spectrometry analysis; type: ADME, organism-based; conditions: in vivo, read-out: Vz
Summary of the method: (§1)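 Male Sprague-Dawley rats (190-210 g), fasted 12 h, randomized into two groups: 1 mg/kg i.v. or 10 mg/kg p.o., both formulated in 10% DMSO/90% of 5% glucose water. Blood sampled at 2-720 min (i.v.) or 5-720 min (p.o.). Plasma protein-precipitated with methanol, caffeine internal standard, LC-MS/MS. Noncompartmental analysis; triplicate, ±SD.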

[7] = Apparent clearance in Sprague-Dawley rat at 10 mg/kg, po measured after 5 to 720 mins by LC-tandem mass spectrometry analysis; type: ADME, organism-based; conditions: in vivo, read-out: CL(app) (converted); summary of the method: as §1
[8] = MRT (0 to infinity) in Sprague-Dawley rat at 10 mg/kg, po measured after 5 to 720 mins by LC-tandem mass spectrometry analysis; type: ADME, organism-based; conditions: in vivo
Summary of the method: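 Male Sprague–Dawley rats (190-210 g), fasted 12 h, given 1 mg/kg i.v. or 10 mg/kg p.o. in DMSO/5% glucose water (1:9). Blood sampled at 2–720 min (i.v.) or 5–720 min (p.o.). Plasma proteins precipitated with methanol using caffeine internal standard, then LC-MS/MS. Noncompartmental analysis; F = AUC0-∞ ratio corrected for dose; triplicate ±SD.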

[9] = Tmax in mouse at 1 mg/kg, iv measured after 2 to 720 mins by LC-tandem mass spectrometry analysis; type: ADME, organism-based; conditions: in vivo
[10] = Apparent clearance in mouse at 10 mg/kg, po measured after 5 to 720 mins by LC-tandem mass spectrometry analysis; type: ADME, organism-based; conditions: in vivo, read-out: CL(app) (converted)
Summary of the method: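 Mice dosed 1 mg/kg i.v. or 10 mg/kg p.o.; plasma drug levels by LC-MS/MS, parameters by noncompartmental analysis; values not from triplicate testing.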

[11] = MRT (0 to infinity) in mouse at 10 mg/kg, po measured after 5 to 720 mins by LC-tandem mass spectrometry analysis; type: ADME, organism-based; conditions: in vivo
Mus musculus [12] = assay: Inhibition of c-KIT phosphorylation at Y703 residue in tumor of human GIST5R cells xenografted in nude mouse at 100 mg/kg, po administered as single dose and measured at 2 hrs; type: functional, organism-based
Summary of the method: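 Female nu/nu mice bearing subcutaneous GIST-5R xenografts (cells in Matrigel, right flank) given one oral gavage dose of 100 mg/kg in HKI suspension (0.5% methocellulose/0.4% Tween80 in ddH2O). Tumors collected over a 2 h time course; p-c-KIT, p-ERK and p-AKT assessed by Western blot; plasma drug levels monitored in parallel.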

Mus musculus [13] = assay: Inhibition of AKT phosphorylation at […] residue in tumor of human GIST5R cells xenografted in nude mouse at 100 mg/kg, po administered as single dose and measured at 2 hrs; type: functional, organism-based
Summary of the method: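 Female nu/nu mice bearing subcutaneous GIST-5R tumors (cells in Matrigel, right flank) given one oral dose of 100 mg/kg in 0.5% methylcellulose/0.4% Tween80. Tumors collected over a 2 h time course. p-c-KIT, p-ERK and p-AKT measured alongside plasma drug levels.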

[14] = Drug level in plasma of nude mouse xenograted with human GIST5R cells at 100 mg/kg, po administered as single dose and measured at 4 hrs; type: ADME, organism-based; conditions: in vivo
Summary of the method: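 GIST-5R xenograft nu/nu mice given a single 100 mg/kg oral dose; plasma drug concentration followed over a time course alongside tumor p-c-KIT, p-ERK and p-AKT.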

[15] = Antitumor activity against human GIST5R cells xenografted in nude mouse assessed as tumor weight at 50 mg/kg, po administered […] via gavage for 28 days (reference value: 0.59g); type: functional
Summary of the method: (§2)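 Female nu/nu mice (5 weeks old) given subcutaneous right-flank GIST-5R cells in Matrigel. Dosing began at tumors of 200-400 mm3; randomized, 4 mice per group. Daily oral dosing (QD) at 25, 50 or 100 mg/kg in 0.5% methylcellulose/0.4% Tween80, or vehicle alone, for 28 days. Body weight and tumor volume, (W²×L)/2, measured daily; mean±SEM.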

[16] = Antitumor activity against human GIST5R cells xenografted in nude mouse assessed as tumor weight at 100 mg/kg, po administered […] via gavage for 28 days (reference value: 0.59g); type: functional; summary of the method: as §2

O=C(CC(=O)Nc1ccc2c(/C=C/c3ccccn3)n[nH]c2c1)Nc1cccc(F)c1
GI50 [1]: 8 nM
EC50 [2]: 1810 nM
Activity [3]: 0.2%
GI50 [4]: 475 nM
inhibition [5]: Active
Activity (GISTT1): Dose-dependent effect
Vd [6]: 49.3 L/kg
CL/F [7]: 207 mL/min/kg
MRT inf [8]: 5.4 h
Tmax [9]: 1.8 min
CL/F [10]: 113 mL/min/kg
MRT inf [11]: 2.2 h
inhibition (Mus musculus [12]): Active
inhibition (Mus musculus [13]): Active
Drug uptake [14]: Not Active
Activity [15]: 0.25 g
Activity [16]: 0.1 g
